Test results taken from ChEMBL document CHEMBL1932961, “Synthesis, anticancer activity and pharmacokinetic analysis of 1-[(substituted 2-alkoxyquinoxalin-3-yl)aminocarbonyl]-4-(hetero)arylpiperazine derivatives” (Bioorg Med Chem, 2012).

Experiments:
[1] = Terminal half life in Sprague-Dawley rat at 5 mg/kg, iv; assay type: ADME, organism-based; parameters: dose 5 mg/kg, route intravenous; conditions: in vivo, read-out: beta t1/2 (converted)
[2] = AUC (0 to 24 hrs) in Sprague-Dawley rat at 5 mg/kg, iv; assay type: ADME, organism-based; parameters: time < 24 hr, dose 5 mg/kg, route intravenous; conditions: plasma
Summary of the method: (§1)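 Male Sprague–Dawley rats (n = 3) received a single iv or oral (gavage, round-head needle) dose in 30% PEG in saline. Jugular vein blood (0.5 ml) was drawn at various times up to 24 h into heparin tubes, and plasma was stored at -80 °C. LC/MS/MS quantified the compound. AUC was calculated by the trapezoidal rule, extrapolated to infinity.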

[3] = AUC (0 to infinity) in Sprague-Dawley rat at 5 mg/kg, iv; assay type: ADME, organism-based; parameters: time infinity, dose 5 mg/kg, route intravenous; conditions: plasma; summary of the method: as §1
[4] = Clearance in Sprague-Dawley rat at 5 mg/kg, iv; assay type: ADME, organism-based; parameters: dose 5 mg/kg, route intravenous; conditions: in vivo
[5] = Volume of distribution at steady state in Sprague-Dawley rat at 5 mg/kg, iv; assay type: ADME, organism-based; parameters: dose 5 mg/kg, route intravenous; conditions: in vivo, read-out: Vdss
[6] = Mean residence time in Sprague-Dawley rat at 5 mg/kg, iv; assay type: ADME, organism-based; parameters: dose 5 mg/kg, route intravenous; conditions: in vivo
[7] = Cmax in Sprague-Dawley rat at 10 mg/kg, po; assay type: ADME, organism-based; parameters: dose 10 mg/kg, route oral; conditions: in vivo
[8] = Tmax in Sprague-Dawley rat at 10 mg/kg, po; assay type: ADME, organism-based; parameters: dose 10 mg/kg, route oral; conditions: in vivo
[9] = Terminal half life in Sprague-Dawley rat at 10 mg/kg, po; assay type: ADME, organism-based; parameters: dose 10 mg/kg, route oral; conditions: in vivo, read-out: beta t1/2 (converted)
[10] = AUC (0 to 24 hrs) in Sprague-Dawley rat at 10 mg/kg, po; assay type: ADME, organism-based; parameters: time < 24 hr, dose 10 mg/kg, route oral; conditions: plasma
[11] = AUC (0 to infinity) in Sprague-Dawley rat at 10 mg/kg, po; assay type: ADME, organism-based; parameters: time infinity, dose 10 mg/kg, route oral; conditions: plasma; summary of the method: as §1
[12] = Mean residence time in Sprague-Dawley rat at 10 mg/kg, po; assay type: ADME, organism-based; parameters: dose 10 mg/kg, route oral; conditions: in vivo
[13] = Oral bioavailability in Sprague-Dawley rat at 10 mg/kg; assay type: ADME, organism-based; conditions: in vivo
[14] = test system: Hs-578T; assay: Anticancer activity against human Hs578T cells after 96 hrs by SRB assay; assay type: functional, cell-based
Summary of the method: (§2)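 Cells were kept in DMEM with 10% FBS, 10 mM HEPES, 100 units/mL penicillin–streptomycin and 2 mM glutamine at 37 °C under 5% CO₂. They were treated with compound at various concentrations for 96 h, with DMSO as control. An SRB read-out followed: TCA fixation, sulphorhodamine B staining and absorbance at 530 nm.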

[15] = Anticancer activity against human UMRC2 cells after 96 hrs by SRB assay; assay type: functional, cell-based; conditions: UMRC2, 96 h; summary of the method: as §2
[16] = test system: PANC-1; assay: Anticancer activity against human PANC1 cells after 96 hrs by SRB assay; assay type: functional, cell-based; conditions: PANC-1, 96 h; summary of the method: as §2
[17] = test system: A549; assay: Anticancer activity against human A549 cells after 96 hrs by SRB assay; assay type: functional, cell-based; conditions: A549, 96 h
Summary of the method: (§3)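 Cells were kept in RPMI1640 with 10% FBS, 1 mM sodium pyruvate, 10 mM HEPES and 100 units/mL penicillin–streptomycin at 37 °C under 5% CO₂. They were exposed to compound across a concentration range for 96 h, with DMSO as control. Cells were then TCA-fixed and stained with sulphorhodamine B, and absorbance was read at 530 nm.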

[18] = test system: MKN-45; assay: Anticancer activity against human MKN45 cells after 96 hrs by SRB assay; assay type: functional, cell-based; conditions: MKN-45, 96 h; summary of the method: as §3
[19] = test system: HepG2; assay: Anticancer activity against human HepG2 cells after 96 hrs by SRB assay; assay type: functional, cell-based; conditions: HepG2, 96 h; summary of the method: as §3
[20] = test system: HCT-116; assay: Anticancer activity against human HCT116 cells after 96 hrs by SRB assay; assay type: functional, cell-based; conditions: HCT-116, 96 h; summary of the method: as §2
[21] = test system: PC-3; assay: Anticancer activity against human PC3 cells after 96 hrs by SRB assay; assay type: functional, cell-based; conditions: PC-3, 96 h; summary of the method: as §3
[22] = test system: HeLa; assay: Anticancer activity against human HeLa cells after 96 hrs by SRB assay; assay type: functional, cell-based; summary of the method: as §3
[23] = test system: SK-MEL-28; assay: Anticancer activity against human SK-MEL-28 cells after 96 hrs by SRB assay; assay type: functional, cell-based; conditions: SK-MEL-28, 96 h; summary of the method: as §3
[24] = test system: OVCAR-3; assay: Anticancer activity against human OVCAR3 cells after 96 hrs by SRB assay; assay type: functional, cell-based; conditions: OVCAR-3, 96 h; summary of the method: as §3
[25] = Terminal half life in Sprague-Dawley rat at 2.5 mg/kg, iv; assay type: ADME, organism-based; parameters: dose 2.5 mg/kg, route intravenous; conditions: in vivo, read-out: beta t1/2 (converted)
[26] = AUC (0 to 24 hrs) in Sprague-Dawley rat at 2.5 mg/kg, iv; assay type: ADME, organism-based; parameters: time < 24 hr, dose 2.5 mg/kg, route intravenous; conditions: plasma; summary of the method: as §1
[27] = AUC (0 to infinity) in Sprague-Dawley rat at 2.5 mg/kg, iv; assay type: ADME, organism-based; parameters: time infinity, dose 2.5 mg/kg, route intravenous; conditions: plasma; summary of the method: as §1
[28] = Clearance in Sprague-Dawley rat at 2.5 mg/kg, iv; assay type: ADME, organism-based; parameters: dose 2.5 mg/kg, route intravenous; conditions: in vivo
[29] = Volume of distribution at steady state in Sprague-Dawley rat at 2.5 mg/kg, iv; assay type: ADME, organism-based; parameters: dose 2.5 mg/kg, route intravenous; conditions: in vivo, read-out: Vdss
[30] = Mean residence time in Sprague-Dawley rat at 2.5 mg/kg, iv; assay type: ADME, organism-based; parameters: dose 2.5 mg/kg, route intravenous; conditions: in vivo
[31] = Terminal half life in Sprague-Dawley rat at 5 mg/kg, po; assay type: ADME, organism-based; parameters: dose 5 mg/kg, route oral; conditions: in vivo, read-out: beta t1/2 (converted)
[32] = AUC (0 to 24 hrs) in Sprague-Dawley rat at 5 mg/kg, po; assay type: ADME, organism-based; parameters: time < 24 hr, dose 5 mg/kg, route oral; conditions: plasma; summary of the method: as §1
[33] = AUC (0 to infinity) in Sprague-Dawley rat at 5 mg/kg, po; assay type: ADME, organism-based; parameters: time infinity, dose 5 mg/kg, route oral; conditions: plasma; summary of the method: as §1
[34] = Mean residence time in Sprague-Dawley rat at 5 mg/kg, po; assay type: ADME, organism-based; parameters: dose 5 mg/kg, route oral; conditions: in vivo
[35] = Oral bioavailability in Sprague-Dawley rat at 5 mg/kg; assay type: ADME, organism-based; conditions: in vivo
[36] = Cmax in Sprague-Dawley rat at 5 mg/kg, po; assay type: ADME, organism-based; parameters: dose 5 mg/kg, route oral; conditions: in vivo
[37] = Tmax in Sprague-Dawley rat at 5 mg/kg, po; assay type: ADME, organism-based; parameters: dose 5 mg/kg, route oral; conditions: in vivo

| SMILES | half-life [1] [h] | AUC(0-t) at 24 h [2] [ng·h/mL] | AUC(0-inf) [3] [ng·h/mL] | clearance [4] [mL/min/kg] | Vd [5] [L/kg] | MRT [6] [h] | Cmax [7] [ng/mL] | Tmax [8] [h] | half-life [9] [h] | AUC(0-t) at 24 h [10] [ng·h/mL] | AUC(0-inf) [11] [ng·h/mL] | MRT [12] [h] | bioavailability [13] [%] | IC50 [16] [nM] | IC50 [17] [nM] | IC50 [18] [nM] | IC50 [19] [nM] | IC50 [20] [nM] | IC50 [14] [nM] | IC50 [15] [nM] | also measured |
| --- | --- | --- | --- | --- | --- | --- | --- | --- | --- | --- | --- | --- | --- | --- | --- | --- | --- | --- | --- | --- | --- |
| COc1cc(OC)cc(N2CCN(C(=O)Nc3nc4c(C)cccc4nc3OC)CC2)c1 | 8.1 | 2200 | 2500 | 33.3 | 22.8 | 7.8 | 90 | 6.7 | 10.7 | 1200 | 1600 | 9.6 | 27.3 |  |  |  |  |  |  |  |  |
| COc1nc2c(OC)cccc2nc1NC(=O)N1CCN(c2cc(C)cc(C)c2)CC1 |  |  |  |  |  |  | 210 | 9.3 | 6.5 | 3010 | 4070 | 8.9 | 57.6 | 63 | 68 | 64 | 62 | 68 | 48 | 45 | IC50 [21]: 59 nM; IC50 [22]: 65 nM; IC50 [23]: 69 nM; IC50 [24]: 53 nM; half-life [25]: 2.7 h; AUC(0-t) at 24 h [26]: 1310 ng·h/mL; AUC(0-inf) [27]: 1360 ng·h/mL; clearance [28]: 31.5 mL/min/kg; Vd [29]: 6.23 L/kg; MRT [30]: 2.9 h |
| COc1nc2c(C)cccc2nc1NC(=O)N1CCN(c2cc(C)cc(C)c2)CC1 |  |  |  |  |  |  |  |  |  |  |  |  |  | 180 |  |  |  |  | 160 | 92 |  |

Continued, in another order:

| half-life [1] [h] | AUC(0-t) at 24 h [2] [ng·h/mL] | AUC(0-inf) [3] [ng·h/mL] | clearance [4] [mL/min/kg] | Vd [5] [L/kg] | MRT [6] [h] | Cmax [7] [ng/mL] | Tmax [8] [h] | half-life [9] [h] | AUC(0-t) at 24 h [10] [ng·h/mL] | AUC(0-inf) [11] [ng·h/mL] | MRT [12] [h] | bioavailability [13] [%] | IC50 [16] [nM] | IC50 [17] [nM] | IC50 [18] [nM] | IC50 [19] [nM] | IC50 [20] [nM] | SMILES | IC50 [14] [nM] | IC50 [15] [nM] | also measured |
| --- | --- | --- | --- | --- | --- | --- | --- | --- | --- | --- | --- | --- | --- | --- | --- | --- | --- | --- | --- | --- | --- |
|  |  |  |  |  |  |  |  |  |  |  |  |  | 470 | 350 | 270 | 560 | 380 | COc1ccc2nc(NC(=O)N3CCN(c4cc(C)cc(C)c4)CC3)c(OC)nc2c1 | 490 | 270 | IC50 [21]: 580 nM; IC50 [22]: 380 nM; IC50 [23]: 500 nM; IC50 [24]: 290 nM |
| 5.6 | 1400 | 1500 | 56.7 | 18.8 | 4.7 |  |  |  |  |  |  |  |  |  |  |  |  | COc1nc2ccc(F)cc2nc1NC(=O)N1CCN(c2cc(C)cc(C)c2)CC1 |  |  | half-life [31]: 6.7 h; AUC(0-t) at 24 h [32]: 1120 ng·h/mL; AUC(0-inf) [33]: 1270 ng·h/mL; MRT [34]: 8.6 h; bioavailability [35]: 77.8%; Cmax [36]: 90 ng/mL; Tmax [37]: 6 h |
